From PubChem BioAssay
HKDC1 inh – blocks human hexokinase HKDC1 activity | AID 493160 | 340,000 compounds, 0.16% hits | recombinant HKDC1, G6PDH/diaphorase resazurin coupled fluorescence | inhibition, % at 20 µM;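 active means inhibition above about 35% when tested at 20 µM, limit read from the data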;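 further: plate controls were DMSO wells with enzyme for no effect and DMSO wells lacking enzyme for full effect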
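Material: recombinant HKDC1 hexokinase; Amount: HKDC1 at 5 µg/mL; Medium: Tris pH 8.0 buffer with MgCl2, Tween-20, BSA, BME; Schedule: 90 min reaction incubation at room temperature, dark; Technique: coupled resazurin fluorescence, excitation 525 nm, emission 613 nm.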
Scp-1 inhibitor – inhibitors of human Scp-1 phosphatase; Q9GZU7; Recombinant Scp1, phosphopeptide, malachite green phosphate absorbance; inhibition, % at 20 µM; 340,000 compounds, 0.88% hits;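 active means inhibition above about 50% at 20 µM, limit read from the data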;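 further: plate controls were DMSO wells with enzyme for no effect and wells lacking enzyme for full effect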
Target sequence (Q9GZU7 76-261 limits assumed): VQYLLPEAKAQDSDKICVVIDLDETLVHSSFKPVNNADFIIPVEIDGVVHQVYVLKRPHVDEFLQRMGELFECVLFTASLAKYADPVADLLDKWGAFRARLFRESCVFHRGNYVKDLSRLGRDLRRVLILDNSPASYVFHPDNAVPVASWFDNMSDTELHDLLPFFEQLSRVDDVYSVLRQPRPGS
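Material – SCP-1 phosphatase catalytic domain, residues 76-261 · Buffer or medium – Acidic Tris acetate buffer with magnesium and detergent · Also added – Phospho 17-mer peptide substrate · Compound – single 20 µM dose, 1% DMSO · Times – 45 min room-temperature reaction, 5 min colour, 30 min stabiliser · Technique – Phosphate-binding colour reagent, absorbance read at 630 nm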
LMPTP inh – LMPTP (human) inhibition. P24666. AID 651560. 360,000 compounds, 0.22% hits. recombinant LMPTP-A, OMFP fluorogenic substrate, fluorescence intensity. inhibition, % at 20 µM;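 active means compounds that cut the enzyme signal by at least half of the control window in the single-dose screen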;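 further: plate controls were DMSO wells with enzyme plus substrate for no effect and substrate without enzyme for full effect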
Target sequence (P24666 whole entry, looked up): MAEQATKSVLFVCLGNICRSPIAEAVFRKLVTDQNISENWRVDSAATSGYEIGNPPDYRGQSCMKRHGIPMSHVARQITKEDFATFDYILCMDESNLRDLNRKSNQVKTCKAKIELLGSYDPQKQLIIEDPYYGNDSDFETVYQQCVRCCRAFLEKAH
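Test system – LMPTP-A phosphatase enzyme · Quantity – 0.625 nM LMPTP-A final · Reagent – OMFP substrate, 400 µM final · Dosing – one test concentration per compound, 20 µM, with 3% DMSO overall · Timing – 50 min enzyme reaction at room temperature, protected from light · Detection – fluorescence intensity · Controls – substrate-only low control, DMSO enzyme-plus-substrate high control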
STEP block – inhibitors of human striatal-enriched phosphatase STEP; recombinant STEP, OMFP fluorogenic substrate, fluorescence; P54829; inhibition, % at 20 µM; 360,000 compounds, 0.25% hits;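 active means inhibition at 20 µM, scaled per plate between control wells, above about 37%, limit read from the data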;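 further: 0% = DMSO with enzyme and substrate and 100% = substrate only without enzyme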
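material = STEP tyrosine phosphatase | reagent = fluorogenic phosphatase substrate OMFP at 25 µM final | doses = single compound dose of 20 µM, 1% DMSO final | schedule = 20 min reaction, room temperature, in the dark | measured by = fluorescence, 480/540 nm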
DNMT1 block – inhibitors of human DNMT1. DNMT1 molecular beacon, Hinp1I cleavage, fluorescence. inhibition (reported as % activation of signal), % at 10 µM. 360,000 compounds, 0.83% hits. AID 588458; in the data active means inhibition above about 50%
SUMO1-SIM PPI – SUMO1-SIM interaction modulation; SUMO1 binding to a labelled peptide, TR-FRET, 1 h; 360,000 compounds, 0.33% hits; AID 602429; P63165; inhibition, % at 20 µM; in the data active means inhibition above about 37%
Target sequence (P63165 whole entry, looked up): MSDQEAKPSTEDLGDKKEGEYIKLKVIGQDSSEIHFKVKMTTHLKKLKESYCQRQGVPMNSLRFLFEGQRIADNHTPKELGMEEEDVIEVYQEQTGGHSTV
An asterisk follows results filed as active. Shown are actives, neighbours in structure and some others; about 1.8% of the full set was active somewhere.

For Cc1ccn2cc(-c3ccc4c(c3)NC(=O)CO4)nc2c1 the results were HKDC1 inh -3.8, Scp-1 inhibitor -1.4, LMPTP inh 16.2, STEP block 3.4, DNMT1 block 1.0 and SUMO1-SIM PPI 53.9*.
For Cc1cccn2cc(-c3ccc4c(c3)NC(=O)CO4)nc12 the results were HKDC1 inh 5.1, Scp-1 inhibitor 2.5, LMPTP inh 37.0, STEP block 1.8, DNMT1 block 0.3 and SUMO1-SIM PPI 1.7.
COc1cc(NC(=O)CSCC(=O)Nc2cccc(C(F)(F)F)c2)c(Cl)cc1Cl was read as HKDC1 inh -4.0, Scp-1 inhibitor -14.9, LMPTP inh 1.8, STEP block 0.1, DNMT1 block -2.7 and SUMO1-SIM PPI 44.3*.
Screening CCCCSc1nc2c(cc1C#N)CCC2 returned HKDC1 inh -0.3, Scp-1 inhibitor -10.7, LMPTP inh 1.4, STEP block -0.8, DNMT1 block 3.3 and SUMO1-SIM PPI -0.6.
O=C1Nc2ccccc2/C1=C/c1cnc(-c2ccccc2)[nH]1 was read as HKDC1 inh -0.1, Scp-1 inhibitor -3.3, LMPTP inh 17.8, STEP block -5.4, DNMT1 block 26.8 and SUMO1-SIM PPI 42.5*.
For O=C(Nc1ccc(F)c(Cl)c1)c1cc(C2CCCCN2C(=O)c2ccccc2)on1 (centres undefined) the results were LMPTP inh 3.5, STEP block 3.4, DNMT1 block -0.1 and SUMO1-SIM PPI 2.2.
Screening CC(C)N1C(=O)c2ccccc2NC(=O)C1C(=O)NCc1ccccc1 (centres undefined) returned LMPTP inh -1.3 and SUMO1-SIM PPI 1.1.
Screening O=C(O)COc1ccc2c(c1)O/C(=C\c1cccs1)C2=O returned HKDC1 inh -7.7, Scp-1 inhibitor 13.8, LMPTP inh 1.1, STEP block 0.6, DNMT1 block 4.4 and SUMO1-SIM PPI 2.3.
`CCOc1ccccc1/C=C/c1nc2ccccc2[nH]c1=O` gave HKDC1 inh 5.8, Scp-1 inhibitor -7.0, LMPTP inh 1.8, STEP block 1.4, DNMT1 block 81.0* and SUMO1-SIM PPI -10.4.
O=C(Cn1nnc(-c2ccccc2)n1)NNC(=O)c1ccccc1 was read as HKDC1 inh -3.1, Scp-1 inhibitor -0.3, LMPTP inh -1.0, STEP block -0.3, DNMT1 block 2.7 and SUMO1-SIM PPI 0.9.
CCN1CCN(Cc2ccc(NC(=O)c3ccc(C)c(/C=C/c4cnc(Nc5cc(N6CCNCC6)nc(C)n5)cn4)c3)cc2C(F)(F)F)CC1 was read as HKDC1 inh 5.9, Scp-1 inhibitor -3.0, LMPTP inh 1.2, STEP block -8.6, DNMT1 block -38.2 and SUMO1-SIM PPI 87.5*.
Cc1ccc(NC(=O)CN(C)C(=O)c2cc(-c3cccs3)nn2-c2ccccc2)cc1 was read as HKDC1 inh -0.1, Scp-1 inhibitor -4.9, LMPTP inh 2.7, STEP block -0.9, DNMT1 block -6.5 and SUMO1-SIM PPI -1.2.
For CCCCCCCCCCCCCCCC(O)C[N+](C)(C)CCO (centres undefined) the results were HKDC1 inh 0.1, Scp-1 inhibitor 81.8*, LMPTP inh -3.5, STEP block 3.6, DNMT1 block 0.6 and SUMO1-SIM PPI -176.1.
Screening COCCn1cnnc1SCC(=O)Nc1sc2c(c1C#N)CCC2 returned HKDC1 inh -4.0, Scp-1 inhibitor 19.9, LMPTP inh 1.9, STEP block -1.2, DNMT1 block 17.1 and SUMO1-SIM PPI 3.6.
`CC(Nc1nc(-c2ccccc2F)nc2ccccc12)c1ccccc1` (centres undefined) gave HKDC1 inh -0.6, Scp-1 inhibitor 1.4, LMPTP inh 73.6*, STEP block -0.5, DNMT1 block -2.5 and SUMO1-SIM PPI 0.8.
Screening CCCCc1c(O)c2ccccc2n(CCCC)c1=O returned HKDC1 inh -4.2, Scp-1 inhibitor -6.3, LMPTP inh 0.3, STEP block -3.9, DNMT1 block -2.4 and SUMO1-SIM PPI 5.7.
For O=C(O)c1ccc(N=Nc2c(O)ccc3ncccc23)cc1 the results were HKDC1 inh 15.9, Scp-1 inhibitor 73.2*, LMPTP inh 14.8, STEP block 15.5, DNMT1 block 2.9 and SUMO1-SIM PPI -12.7.
